Bioassay records (PubChem BioAssay)
TLR9-MyD88 block – inhibitors of human TLR9-MyD88 binding; CHO BLA complementation TLR9-MyD88, CCF4 FRET ratio; inhibition, % at 4.98 µM; 340,000 compounds, 0.21% hits; AID 504734;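 active = inhibition above the mean over all tested compounds plus 3 SD, cut at about 21% in these data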;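 note: 0% = DMSO only wells and 100% = clavulanate BLA inhibitor control wells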
NOD2-RIPK2 inh – inhibitors of human NOD2-RIPK2 interaction; 360,000 compounds, 0.38% hits; CHO BLA complementation NOD2-RIPK2, CCF4 ratio; inhibition, % at 4.98 µM; in the data active = inhibition above about 21%;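 note: 0% = vehicle only and 100% = reference blocker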
Target sequence (O43353 whole entry, looked up): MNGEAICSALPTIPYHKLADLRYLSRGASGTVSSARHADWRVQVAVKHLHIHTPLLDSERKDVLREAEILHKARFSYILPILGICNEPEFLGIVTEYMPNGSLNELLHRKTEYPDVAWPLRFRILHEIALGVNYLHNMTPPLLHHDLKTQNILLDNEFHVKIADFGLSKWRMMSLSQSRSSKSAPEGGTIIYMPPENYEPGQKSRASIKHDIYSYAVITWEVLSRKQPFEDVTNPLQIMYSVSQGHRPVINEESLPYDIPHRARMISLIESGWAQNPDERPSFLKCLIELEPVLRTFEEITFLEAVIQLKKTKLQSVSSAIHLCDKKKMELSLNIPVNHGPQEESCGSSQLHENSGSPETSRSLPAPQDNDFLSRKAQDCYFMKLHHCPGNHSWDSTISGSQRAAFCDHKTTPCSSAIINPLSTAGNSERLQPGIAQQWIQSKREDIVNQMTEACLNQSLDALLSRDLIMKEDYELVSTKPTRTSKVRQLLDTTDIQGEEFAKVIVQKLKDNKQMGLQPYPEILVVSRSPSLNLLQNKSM
CHOP inh – blocks CHOP induction under ER stress; CHO-K1 CHOP-promoter luciferase, tunicamycin-induced, 15-18 h; inhibition, % at 10 µM; 220,000 compounds, 3.8% hits;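 active = compounds that reduced the stress-induced luciferase reporter signal by more than about 70% of percent inhibition, limit read from the data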;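 note: 0% = tunicamycin plus vehicle and 100% = wells without tunicamycin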
XBP1 UPR activ – adaptive UPR (XBP1) activation. CHO-XBP1 luciferase reporter, IRE1-XBP1 UPR activation, luminescence; percent of tunicamycin response, DMSO as zero. activation, % at 20 µM. AID 463104. 330,000 compounds, 0.33% hits;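 active = versus positive control, 20 µM dose yields 30% or more activation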;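 note: 100% = tunicamycin at 10 µg/mL and 0% = DMSO only wells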
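Assay system: IRE1-XBP1 luciferase reporter CHO line. Input: 1000 cells/well. Buffer or medium: F12 with 10% serum. Doses: 20 µM, 1% DMSO. Times: overnight seeding at 37 °C, 6 h compound treatment at 37 °C. Technique: Steady-Glo luciferase glow luminescence, 10 min after reagent addition.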
UPR CHOP act – activators of apoptotic arm of unfolded protein response (CHOP) | CHO-CHOP luciferase reporter, UPR activation, luminescence; percent of tunicamycin response over DMSO baseline | activation, % at 10 µM | 330,000 compounds, 0.34% hits | AID 449763;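 active = at 10 µM dose, activation of 40% or more, normalized to positive control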;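 note: 100% = tunicamycin at 10 µg/mL and 0% = DMSO alone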
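assay system = CHO CHOP reporter cells | amount = 500 CHO-CHOP cells per well | buffer or medium = F12 with 10% FBS | incubation = 16-18 h cell attachment, then 6 h compound exposure, 37 °C | detection = luminescence read with Steady-Glo | read-out = percent activation relative to tunicamycin control | controls = tunicamycin high control, DMSO low control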
TLR9-MyD88 conf – confirmation of human TLR9-MyD88 binding inhibitors. shares compounds with TLR9-MyD88 block. 680 compounds, 51% hits. CHO TLR9/MyD88 BLA complementation, CCF4 FRET ratio. AID 540250. inhibition, % at 4.98 µM;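 active = mean inhibition across three repeats above about 21% taken from the earlier screen, limit read from the data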;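 note: blue over green emission ratio reports constitutive TLR9 MyD88 association via BLA complementation; 0% = DMSO vehicle wells and 100% = clavulanate BLA inhibitor wells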
BLA counter-1 – counter-screen for TLR9-MyD88 inhibitors: non-selective beta-lactamase inhibitors | shares compounds with TLR9-MyD88 block | CHO-BLA cells, CCF4 FRET ratio, BLA reporter | inhibition, % at 4.98 µM | 680 compounds, 7% hits;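 active = mean inhibition above a 50% cutoff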;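 note: counterscreen of TLR9-MyD88 hits on CMV-driven BLA in CHO-K1 cells; 0% = DMSO alone and 100% = clavulanate blocking BLA; higher means less blue over green ratio so more BLA blockade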
TLR9 CHO cytotox – CHO cell toxicity counter-screen for TLR9-MyD88 inhibitors | shares compounds with TLR9-MyD88 block | TLR9-MyD88 CHO cells cytotoxicity, luminescence | inhibition, % at 4.98 µM | 680 compounds, 39% hits | AID 588336; in the data active = inhibition above about 11%
NOD2-RIPK2 conf – NOD2-RIPK2 interaction inhibition confirmed. inhibition, % at 4.98 µM. shares compounds with NOD2-RIPK2 inh. AID 624370. CHO cells, NOD2-RIPK2 BLA complementation, CCF4 FRET. 1,200 compounds, 70% hits;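 active = mean inhibition across replicates above a set limit taken from the earlier primary screen, cut at about 21% in these data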;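 note: 0% = DMSO-only wells and the high end = clavulanate BLA-blocked wells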
BLA counter-2 – counter-screen for NOD2-RIPK2 interaction inhibitors: BLA reporter. 1,200 compounds, 57% hits. inhibition, % at 4.98 µM. shares compounds with NOD2-RIPK2 inh. CHO BLA reporter, CCF4 FRET ratio, counterscreen;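 active = mean inhibition above the low-control mean inhibition plus three low-control SD, cut at about 11% in these data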;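 note: 0% = DMSO only wells and 100% = clavulanate high control wells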
* hit, by the source's call. Shown is part of a subset that was picked to be rich in hits.

How did CC1=C(O)C(=O)C=C2C1=CC=C1C2(C)CCC2(C)C3CC(C)(C(=O)O)CCC3(C)CCC12C (configuration not stated) do in these assays?
TLR9-MyD88 block: 28.6*; NOD2-RIPK2 inh: 80.9*; TLR9-MyD88 conf: 50.1*; BLA counter-1: 8.4; TLR9 CHO cytotox: 97.7*; NOD2-RIPK2 conf: 80.6*; BLA counter-2: 7.5

What do the screens show for `C[n+]1c(-c2ccccc2)c2cc(N)ccc2c2ccc(N)cc21`?
TLR9-MyD88 block: 11.3; NOD2-RIPK2 inh: 27.8*; XBP1 UPR activ: -13.5; UPR CHOP act: -1.6; NOD2-RIPK2 conf: -0.7; BLA counter-2: -2.6

What do the screens show for `N#CC1c2ccccc2-n2nncc2CN1Cc1cc(Cl)cc(Cl)c1` (configuration not stated)?
TLR9-MyD88 block: 12.9; NOD2-RIPK2 inh: 58.8*; NOD2-RIPK2 conf: 43.4*; BLA counter-2: -2.5

How did C=C1C(=O)OC2CC3(C)OC3CCC(C)=CC(OC(C)=O)C12 (configuration not stated) do in these assays?
TLR9-MyD88 block: -15.2; NOD2-RIPK2 inh: 16.0

Results for O=C1NC2C(=CC(O)C(O)C2O)c2cc3c(cc21)OCO3 (configuration not stated) ?
TLR9-MyD88 block: 4.2; NOD2-RIPK2 inh: 15.4

What do the screens show for `COC(=O)C1=C(C(=O)OC)C2OC1c1cc3ccccc3cc12`?
TLR9-MyD88 block: 17.9; NOD2-RIPK2 inh: 88.1*; NOD2-RIPK2 conf: 86.2*; BLA counter-2: 19.3*

What do the screens show for `CC1CC(C)CC(C)C(O)C(C#N)=CC=CCC(C2CCCC2C(=O)O)OC(=O)CC(O)C(C)C1` (configuration not stated)?
TLR9-MyD88 block: 5.5; NOD2-RIPK2 inh: 29.9*; NOD2-RIPK2 conf: 28.2*; BLA counter-2: -5.4

Results for O=C1NC2C(=CC(O)C(O)C2O)c2cc3c(c(O)c21)OCO3 (configuration not stated) ?
TLR9-MyD88 block: -1.0; NOD2-RIPK2 inh: 29.9*; NOD2-RIPK2 conf: 26.8*; BLA counter-2: -7.4

Results for COc1ccc(CN2Cc3cnnn3-c3ccccc3C2C#N)cc1 (configuration not stated) ?
TLR9-MyD88 block: -8.0; NOD2-RIPK2 inh: 45.1*; NOD2-RIPK2 conf: 13.2; BLA counter-2: -5.6

What do the screens show for `CCN(CC)C(=O)c1ccc2c(c1)C1C=CCC1C(C(=O)O)N2` (configuration not stated)?
TLR9-MyD88 block: -2.3; NOD2-RIPK2 inh: -4.4; XBP1 UPR activ: -3.9; UPR CHOP act: -0.5

How did CCOc1cc2c(cc1OCC)-n1cccc1C(c1cccc([N+](=O)[O-])c1)NC2 (configuration not stated) do in these assays?
TLR9-MyD88 block: -24.1; NOD2-RIPK2 inh: 5.5; XBP1 UPR activ: -6.2; UPR CHOP act: -0.5

How did COc1ccc(C(SCC(NC(=O)OCc2ccccc2)C(=O)O)c2ccc(OC)cc2)cc1 (configuration not stated) do in these assays?
TLR9-MyD88 block: -3.1; NOD2-RIPK2 inh: -7.9

How did O=C1NC2C(O)C(O)C(O)C(O)C2c2cc3c(c(O)c21)OCO3 (configuration not stated) do in these assays?
TLR9-MyD88 block: 3.6; NOD2-RIPK2 inh: 22.1*; NOD2-RIPK2 conf: 29.0*; BLA counter-2: -1.8

How did C=C1C(=O)OC2CC3(C)OC3C3OC3C3=CC(OC3=O)C12 (configuration not stated) do in these assays?
NOD2-RIPK2 inh: 43.6*; NOD2-RIPK2 conf: 66.7*; BLA counter-2: 18.3*

How did COC(=O)C1=C(c2ccc(F)cc2OCc2ccccc2)C[C@@H]2CC[C@H]1N2C(=O)N1CCC(O)CC1 do in these assays?
TLR9-MyD88 block: -5.5; NOD2-RIPK2 inh: 9.0; XBP1 UPR activ: -0.5; UPR CHOP act: 1.5

What do the screens show for `COC(=O)C1=C(c2cc3ccccc3s2)C[C@@H]2CC[C@H]1N2C`?
TLR9-MyD88 block: 4.2; NOD2-RIPK2 inh: -0.2; XBP1 UPR activ: -0.6; UPR CHOP act: 4.4

How did O=[N+]([O-])NC1=NCCN1Cc1ccc(Cl)nc1 do in these assays?
TLR9-MyD88 block: -5.6; NOD2-RIPK2 inh: -3.8; XBP1 UPR activ: -7.3; UPR CHOP act: -4.1

How did COC(=O)C1=C(c2c(C)noc2C)C[C@@H]2CC[C@H]1N2C(=O)NCCOc1ccc(OC)cc1 do in these assays?
TLR9-MyD88 block: -14.3; NOD2-RIPK2 inh: 2.5; XBP1 UPR activ: -2.3; UPR CHOP act: 2.0

How did CC(C)CN1Cc2cc(-c3cccc(F)c3)ccc2-n2nncc2C1 do in these assays?
NOD2-RIPK2 inh: 5.5

What do the screens show for `Nc1ccc2ccc3cccc[n+]3c2c1`?
TLR9-MyD88 block: 25.7*; NOD2-RIPK2 inh: 23.5*; XBP1 UPR activ: 5.4; UPR CHOP act: -2.6; TLR9-MyD88 conf: 9.2; BLA counter-1: 10.7; TLR9 CHO cytotox: -1.6; NOD2-RIPK2 conf: 31.5*; BLA counter-2: 35.7*

How did COc1cc(/C=C/c2nc3ccccc3c(=O)n2-c2cccc(O)c2)ccc1O do in these assays?
TLR9-MyD88 block: 13.6; NOD2-RIPK2 inh: 21.0*; CHOP inh: 29.4; XBP1 UPR activ: 5.5; UPR CHOP act: 0.5; NOD2-RIPK2 conf: 5.0; BLA counter-2: 13.6*

Results for CC(=O)OCC12CC(OC(=O)CC(C)C)C(C)=CC1OC1C(O)C(OC(C)=O)C2(C)C12CO2 (configuration not stated) ?
TLR9-MyD88 block: -10.1; NOD2-RIPK2 inh: 22.9*; NOD2-RIPK2 conf: 23.2*; BLA counter-2: -7.3

Results for O=c1ccc2cc(O[C@@H]3O[C@@H](CO)[C@H](O)[C@@H](O)[C@@H]3O)c(O)cc2o1 ?
TLR9-MyD88 block: -25.6; NOD2-RIPK2 inh: -1.6; XBP1 UPR activ: -5.4; UPR CHOP act: 2.4

What do the screens show for `COC(=O)C1=C(c2ccc3ccccc3c2)C[C@@H]2CC[C@H]1N2C`?
TLR9-MyD88 block: -5.2; NOD2-RIPK2 inh: -0.7; XBP1 UPR activ: -2.6; UPR CHOP act: -0.4

How did CC1(C)CC(=O)CC(C)(C)N1O do in these assays?
TLR9-MyD88 block: -4.7; NOD2-RIPK2 inh: 1.8
